Screening results as filed in PubChem.
RBBP9 inhibitor: inhibitors of human serine hydrolase RBBP9. O75884. recombinant RBBP9, FP-Rh probe fluorescence polarization. inhibition, % at 7.94 µM. 0.2% of 220,000 active. AID 1515;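 active = inhibition above the campaign mean of all tested compounds plus 3 SD, cut at about 14% in these data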;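 note: plate controls were DMSO wells with RBBP9 for no effect and wells lacking RBBP9 protein for full effect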
Target sequence (O75884 whole entry, looked up): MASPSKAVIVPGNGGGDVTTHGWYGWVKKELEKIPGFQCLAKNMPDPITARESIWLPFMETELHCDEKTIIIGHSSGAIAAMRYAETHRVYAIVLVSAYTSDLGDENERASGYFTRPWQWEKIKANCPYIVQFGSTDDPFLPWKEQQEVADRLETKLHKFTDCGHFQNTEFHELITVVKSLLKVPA
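Test system – recombinant human RBBP9 · Input – RBBP9 2.5 µM in dispensing solution, pre-mixing · Medium – Tris buffer pH 8.0, NaCl, Pluronic · Schedule – preincubation 30 min plus labeling 45 min at 25 °C · Measured by – fluorescence polarization · Measure – % inhibition · Controls – DMSO and no-protein wells · Replicates – one well per compound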
L929 necroptosis: L929 zVAD cell death inhibition | L929 zVAD necroptosis rescue, ATP luminescence, 24 h; with zVAD 60 µM | 0.38% of 220,000 active | AID 1377 | viability rescue, % at 10 µM;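 active = activation, scaled between plate controls, above about 75%, limit read from the data; inactive = activation under that limit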;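 note: 0% = zVAD with DMSO and 100% = DMSO alone without zVAD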
Wee1 stabilizer: inhibitors of human Wee1 degradation; HeLa Luc-Wee1K328M stability, luciferase luminescence; 100% = proteasome inhibitor MG132 effect; 1.2% of 220,000 active; reporter increase, % at 5 µM; AID 1321;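 active = activation above the mean of all tested compounds plus 3 SD, set per screening run, cut at about 8.8% in these data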;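 note: cells exposed to compound for 20 h before luminescence read; 0% = DMSO alone and 100% = MG132 at 30 µM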
Pf gamet viab: P. falciparum stage V gametocyte viability inhibition; inhibition, % at 10.9 µM; 0.065% of 150,000 active; P. falciparum stage V gametocytes, ATP luminescence, 24 h;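 active = inhibition above the mean plus 3 SD of compounds within the control limits, set per campaign, cut at about 38% in these data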;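 note: 0% = DMSO wells and 100% = medium only without gametocytes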
m-calpain inh: calpain II (pig) inhibition; purified calpain II, fluorogenic peptide substrate, 30 min; inhibition, % at 16 µM; 0.37% of 220,000 active;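 active = inhibition above about 50%, limit read from the data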
TNF necrop inh: TNF-alpha cell death inhibition in Jurkat FADD-/- cells; Jurkat FADD-/- TNF necroptosis rescue, ATP luminescence, 24 h; 0 = TNF only, 100 = no-TNF cells; activation (protection from cell death), % at 10 µM; 0.068% of 220,000 active;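 active = activation, meaning protection from cell death, of at least 50% relative to plate controls; inactive = activation below 50%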;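 note: necroptosis triggered by 40 ng/mL TNF-alpha added together with compound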
An asterisk follows results filed as active; i = inactive; x = not tested or not shown. Compounds with a hit are over-represented: about 2.1% of the library has one in this group of screens.

SMILES	RBBP9 inhibitor	L929 necroptosis	Wee1 stabilizer	Pf gamet viab	m-calpain inh	TNF necrop inh
COc1ccccc1/C=C/C(=O)NCC(=O)n1nc(C)cc1C	-0.7	1.3	-1.4	1.6	-4.7	3.2
CCOC(=O)COc1cc(N)c(Cl)cc1Cl	8.3	0.0	12.8*	-1.5	-33.3	0.5
O=C(Cc1ccccc1)NCC(=O)OCC(=O)c1ccc(OC(=O)c2ccccc2)cc1	-0.9	-0.3	-1.3	2.2	16.0	-10.3
COc1ccccc1NC(=O)c1c(NC(=O)CCC(=O)O)sc2c1CCCCC2	-4.4	0.7	8.3	6.2	-5.0	2.2
Cc1cc(C)n(/N=C/c2cccs2)c(=O)c1C#N	-4.3	0.6	10.8*	x	6.8	0.2
CCC(C)C(NC(=O)c1ccc(Cl)cc1)C(=O)Nc1cccnc1 (stereo not drawn)	-8.1	0.1	4.0	-11.7	101.7*	-1.9
O=C(Nc1ccc(S(=O)(=O)Nc2ncccn2)cc1)c1cccc(S(=O)(=O)N2CCOCC2)c1	-12.9	-0.5	2.9	9.8	13.3	0.4
Clc1ccc(CSc2nnc(-c3c[nH]c4ccccc34)o2)cc1	-5.5	1.0	-3.9	x	23.2	-1.5
CCN(CC)S(=O)(=O)c1cccc(C(=O)N[C@@H](C)c2nc3ccccc3[nH]2)c1	-6.3	4.0	9.9*	x	-13.8	2.4
O=C(CSc1nccc(=O)[nH]1)NCc1ccc(Cl)cc1	2.6	0.2	9.3*	-1.0	11.7	0.6
Cc1cccc(NC(=O)CCCSc2nc3ccccc3[nH]2)c1	-7.5	1.7	10.2*	7.1	2.4	2.3
O=C1CC(=O)N(CCNc2ncc(C(F)(F)F)cc2Cl)C(=O)N1	-9.0	1.2	-2.2	10.1	-68.5	-0.6
Cc1cccc(C(=O)N2CCN(Cc3ccc4c(c3)OCO4)CC2)c1	-7.8	-0.6	9.3*	x	6.4	0.2
O=C(COc1ccc(Br)cc1Br)NC(=S)Nc1cccc(CO)c1	3.1	0.1	11.0*	-12.6	-3.1	0.9
C=C(C)c1cccc(C(C)(C)NC(=O)N(Cc2ccccc2)Cc2ccco2)c1	-3.0	-0.1	16.2*	x	-35.0	1.4
O=C(NCC1COc2ccccc2O1)c1cn(Cc2ccc(F)cc2)nn1 (stereo not drawn)	-8.7	1.6	-3.4	x	18.9	0.6
Oc1ccc(/C=N/n2c(-c3ccco3)csc2=Nc2cccnc2)c(O)c1	-4.8	2.1	-1.7	6.6	-18.4	-2.3
CCCCNCc1nc2ccccc2c(=O)[nH]1	-2.6	14.6	8.9*	-6.4	-40.3	1.2
Cc1ccc(CNC(=O)CCCCCNc2nc(=S)[nH]c3ccccc23)cc1	-1.6	0.6	-0.8	x	61.1*	0.9
Cc1nc(N2CCN(Cc3ccccc3)CC2)nc2c1C(=O)CC(c1ccco1)C2 (stereo not drawn)	-5.8	-0.1	0.7	-29.8	24.0	-0.7
CCN(CC)S(=O)(=O)c1ccc(NC(=O)Cn2c(=O)sc3ccccc32)cc1	-6.1	0.4	9.2*	-5.2	9.5	1.9
COc1cccc(C(=O)N2c3ccccc3Sc3ccccc32)c1	-7.3	0.1	-1.7	3.3	52.3*	-1.1
COc1cc(C=O)ccc1OCCCOc1ccc([N+](=O)[O-])cc1	0.3	-0.4	9.9*	x	9.3	2.3
Cn1c(=O)c(NC2CCCCC2)c2c3c(cccc31)C(=O)c1ccccc1-2	-1.5	-0.3	3.0	0.3	-43.9	2.2
O=C(Nc1cccc(-c2nc3cccnc3s2)c1)C1c2ccccc2Oc2ccccc21	-6.6	x	-1.8	x	54.5*	0.7
SMILES	RBBP9 inhibitor	L929 necroptosis	Wee1 stabilizer	Pf gamet viab	m-calpain inh	TNF necrop inh
COc1ccc2cc(C(=O)C3CCCN(C(=O)c4cc5nc(C)cc(C)n5n4)C3)ccc2c1 (stereo not drawn)	4.2	-0.7	-0.7	-8.8	i	-0.2
CNC(=O)COC(=O)COc1ccc2c(C)cc(=O)oc2c1	5.1	1.5	-2.2	3.1	-51.5	0.4
O=C(O)Cn1cnc2ccccc2c1=O	-4.2	-0.9	9.6*	x	37.5	0.5
COc1ccccc1NC(=O)c1c(Nc2ccccc2C)sc(C(=O)Nc2cccc(Cl)c2)c1N	-22.5	0.6	2.2	-3.6	-40.2	-1.0
O=[N+]([O-])c1cc(C(F)(F)F)ccc1NCCc1c[nH]c2ccccc12	7.1	0.3	-0.5	-0.4	50.1*	-7.3
COCCn1c(=S)[nH]c2cc(C(=O)N3CCc4ccccc43)ccc2c1=O	-2.9	-1.0	10.8*	-4.8	32.5	-6.0
CCOC(=O)NC(c1ccc(C(C)C)cc1)C(Cl)(Cl)Cl (stereo not drawn)	1.4	0.6	-2.3	-19.4	16.3	-0.1
Cc1ccc(C2C(/C=C3/SC(=S)NC3=O)=C(c3cccs3)Oc3ccccc32)cc1 (stereo not drawn)	-1.2	0.8	1.3	13.3	-1.6	-1.0
COc1ccc(N(C)S(=O)(=O)c2ccc(C)cc2)c([N+](=O)[O-])c1	-7.9	1.1	-4.3	-8.9	-18.8	0.3
OCC[C@@H]1C[C@@H](O)[C@H](O)[C@]2(Cc3ccccc3CCO2)O1	x	x	x	-12.4	x	x
CC(C)CNC(CC(=O)O)c1ccccc1 (stereo not drawn)	-0.5	0.6	9.6*	8.4	6.8	-0.6
O=C(CSc1nc(-c2ccc(F)cc2)nc2c1Cc1ccccc1O2)Nc1ccc(C(=O)O)cc1	-13.2	2.3	-1.5	-0.9	79.2*	-0.4
O=C(Cc1ccccc1[N+](=O)[O-])NCc1ccc(Cl)cc1Cl	-7.0	0.6	9.4*	7.6	19.9	4.3
COC(=O)CC1C(=O)NCCN1C(=S)NC(=O)c1sc2ccccc2c1Cl (stereo not drawn)	-4.1	0.7	10.3*	3.8	-2.9	-1.0
CCOc1cc2c3c(c1)C1(Nc4ccccc4S1)C(=O)N3C(C)(C)CC2C (stereo not drawn)	-0.8	-0.2	-1.1	-18.2	-48.3	-0.8
O=C(O)CC(NC(=O)CCC1CCCCC1)c1cc([N+](=O)[O-])ccc1Cl (stereo not drawn)	-13.9	0.4	1.1	-17.9	-1.1	0.7
O=C(NCc1cccnc1)C(=O)NCC1OCCCN1S(=O)(=O)c1ccc(Cl)cc1 (stereo not drawn)	-3.1	2.2	-0.1	13.4	-28.6	0.1
C=CCn1c(SCC(=O)c2c(N)n(C)c(=O)n(C)c2=O)nnc1-c1ccccc1F	-4.7	3.4	5.2	x	-11.5	-0.8
COc1ccc(-c2cc(=O)c3c(O)c(OC)c(O)cc3o2)cc1	2.6	1.0	3.5	x	25.0	-3.7
CCC(C)/C=C/C1=CC2=C(Cl)C(=O)C3(C)OC(=O)C(C(=O)C(C)C(C)O)C3C2=CO1 (stereo not drawn)	6.1	2.3	2.1	x	-50.5	0.8
CC(NC(=O)C1(C)CC1(Br)Br)C(C)(C)C (stereo not drawn)	-2.1	0.3	-1.4	x	9.4	-1.2
S=C(c1ccc(-c2ccc(Br)cc2)o1)N1CCCCC1	-2.1	2.3	2.8	-1.2	8.5	1.5
CCOC(=O)C1CCCN(c2c(NCCCN(C)c3ccccc3)c(=O)c2=O)C1 (stereo not drawn)	-0.2	0.6	-1.5	x	100.3*	2.5
CNC(=S)NNC(=O)c1ccccc1F	-10.8	-1.7	1.3	6.8	89.8*	-0.5
C=CCNC(=O)C1CCN(c2c([N+](=O)[O-])cc(C(F)(F)F)cc2[N+](=O)[O-])CC1	-4.0	0.0	-0.8	1.1	-34.9	-3.5
